Each block holds one molecule with its values, some of them ahead of it.
Columns and labels:
Rattus norvegicus [1] = experiment: Cmax in portal vein cannulated Sprague-Dawley rat assessed as N-(2-aminoethyl)nicotinamide at 30 mg/kg, po measured up to 140 mins; assay type: ADME, organism-based; set-up: dose 30 mg/kg, route oral; details: in vivo
Method in brief: (§1)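 Sprague Dawley rats surgically fitted with indwelling jugular vein and portal vein cannulas; oral dosing, then serial blood draws from both portal and jugular veins at 10, 20, 40 min and 1, 2, 4, 6 hr post dose; plasma analysed for parent and metabolites by LC/MS/MS.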

Liver [2] = experiment: Drug metabolism in Sprague-Dawley rat liver assessed as linker EPA metabolite (5Z,8Z,11Z,14Z,17Z)-N-(2-aminoethyl)icosa-5,8,11,14,17-pentaenamide formation at 300 mg/kg, qd administered through oral gavage for 7 days measured 2 hrs post last dose by LC/MS/MS analysis; assay type: ADME, organism-based; details: in vivo
Rattus norvegicus [3] = experiment: Cmax in Sprague-Dawley rat assessed as nicotinuric acid at 100 mg/kg, po administered as single dose measured up to 6 hrs post dose by LC/MS/MS analysis; assay type: ADME, organism-based; set-up: dose 100 mg/kg, route oral; details: in vivo
Method in brief: (§2)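 Single oral dose to Sprague Dawley rats; plasma collected at 0.25, 0.5, 1, 2, 4 and 6 hr; analytes in plasma quantified by LC/MS/MS.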

HepG2 = experiment: Inhibition of ApoB secretion in human HepG2 cells after 16 hrs by ELISA; assay type: functional, cell-based
Rattus norvegicus [4] = experiment: Cmax in jugular vein cannulated Sprague-Dawley rat assessed nicotinuric acid at 30 mg/kg, po measured up to 140 mins; assay type: ADME, organism-based; set-up: dose 30 mg/kg, route oral; details: in vivo; method in brief: as §1
[5] = Plasma concentration in Sprague-Dawley rat at 300 mg/kg, qd administered through oral gavage for 7 days measured 2 hrs post last dose by LC/MS/MS analysis; assay type: ADME, organism-based
Liver [6] = experiment: Drug metabolism in Sprague-Dawley rat liver assessed as niacin formation at 300 mg/kg, qd administered through oral gavage for 7 days measured 2 hrs post last dose by LC/MS/MS analysis; assay type: ADME, organism-based; details: in vivo, BLD = below limit of detection
Plasma [7] = experiment: Drug metabolism in Sprague-Dawley rat plasma assessed as nicotinuric acid levels at 100 mg/kg, po administered as single dose after 6 hrs by LC/MS/MS analysis; assay type: ADME, organism-based; details: in vivo; method in brief: as §2
Liver [8] = experiment: Drug metabolism in Sprague-Dawley rat liver assessed as nicotinuric acid formation at 300 mg/kg, qd administered through oral gavage for 7 days measured 2 hrs post last dose by LC/MS/MS analysis; assay type: ADME, organism-based; details: in vivo
Plasma [9] = experiment: Drug metabolism in Sprague-Dawley rat plasma assessed as niacin formation at 300 mg/kg, qd administered through oral gavage for 7 days measured 2 hrs post last dose by LC/MS/MS analysis; assay type: ADME, organism-based; details: in vivo, BLD = below limit of detection
[10] = Drug uptake in Sprague-Dawley rat epididymal fat at 300 mg/kg, po administered for 14 days followed by 7 day washout cycle measured on day 21; assay type: ADME, organism-based, Epididymal fat pad; details: in vivo
[11] = AUClast in Sprague-Dawley rat at 300 mg/kg, po measured up to 24 hrs post dose; assay type: ADME, organism-based; set-up: dose 300 mg/kg, time < 24 hr, route oral; details: in vivo
Method in brief: (§3)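 Single oral dose of 300 mg/kg to Sprague Dawley rats. Plasma collected at 0, 0.5, 1, 2, 4, 8 and 24 hr. Analytes were the parent, the salicylate-linker and linker-DHA metabolites, salicylic acid and salicyluric acid; Cmax and AUClast derived.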

Plasma [12] = experiment: Drug metabolism in Sprague-Dawley rat plasma assessed as salicyluric acid formation at 300 mg/kg, po administered for 14 days followed by 7 day washout cycle measured on day 21; assay type: ADME, organism-based; details: in vivo
Muscle tissue [13] = experiment: Drug metabolism in Sprague-Dawley rat muscle assessed as salicyluric acid formation at 300 mg/kg, po administered for 7 days measured 4 hrs post dose on day 7; assay type: ADME, organism-based; details: in vivo
Method in brief: (§4)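 Male Sprague Dawley rats, groups of 4, dosed orally at 300 mg/kg once daily for 14 days. Animals killed on days 1, 3, 7 and 14, with plasma, brain, epididymal fat, liver and muscle taken 4 hr after dosing. Parent, salicylic acid and salicyluric acid were measured.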

Plasma [14] = experiment: Drug metabolism in Sprague-Dawley rat plasma assessed as (4Z,7Z,10Z,13Z,16Z,19Z)-N-(2-aminoethyl)docosa-4,7,10,13,16,19-hexaenamide formation at 300 mg/kg, po measured up to 24 hrs post dose; details: in vivo
Rattus norvegicus [15] = experiment: Cmax in Sprague-Dawley rat assessed as salicyluric acid at 300 mg/kg, po measured up to 24 hrs post dose; assay type: ADME, organism-based; set-up: dose 300 mg/kg, route oral; details: in vivo; method in brief: as §3
[16] = Drug metabolism in Sprague-Dawley rat epididymal fat assessed as salicylic acid formation at 300 mg/kg, po administered for 7 days measured 4 hrs post dose on day 7; assay type: ADME, organism-based, Epididymal fat pad; details: in vivo; method in brief: as §4
Rattus norvegicus [17] = experiment: AUClast in Sprague-Dawley rat assessed as salicylic acid at 300 mg/kg, po measured up to 24 hrs post dose; assay type: ADME, organism-based; set-up: time < 24 hr, dose 300 mg/kg, route oral; details: in vivo; method in brief: as §3
Liver [18] = experiment: Drug metabolism in Sprague-Dawley rat liver assessed as salicyluric acid formation at 300 mg/kg, po administered for 14 days followed by 7 day washout cycle measured on day 21; assay type: ADME, organism-based; details: in vivo
Muscle tissue [19] = experiment: Drug uptake in Sprague-Dawley rat muscle at 300 mg/kg, po administered for 14 days followed by 7 day washout cycle measured on day 21; assay type: ADME, organism-based; details: in vivo
[20] = Inhibition of NFkappaB in mouse RAW264.7 cells preincubated for 2 hrs followed by LPS addition for 3 hrs by luciferase reporter gene assay relative to control; assay type: cell-based
Plasma [21] = experiment: Drug metabolism in Sprague-Dawley rat plasma assessed as salicylic acid formation at 300 mg/kg, po measured up to 24 hrs post dose; assay type: ADME, organism-based; details: in vivo; method in brief: as §3
Plasma [22] = experiment: Drug metabolism in Sprague-Dawley rat plasma assessed as salicyluric acid formation at 300 mg/kg, po administered for 7 days measured 4 hrs post dose on day 7; assay type: ADME, organism-based; details: in vivo; method in brief: as §4
[23] = Cmax in Sprague-Dawley rat at 300 mg/kg, po measured up to 24 hrs post dose; assay type: ADME, organism-based; set-up: dose 300 mg/kg, route oral; details: in vivo; method in brief: as §3
[24] = Plasma concentration in Sprague-Dawley rat at 300 mg/kg, po administered for 7 days measured 4 hrs post dose on day 7; assay type: ADME, organism-based
Method in brief: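 Male Sprague Dawley rats in groups of 4 received 300 mg/kg orally once daily for up to 14 days. Animals were sacrificed on days 1, 3, 7 and 14, with plasma and tissues (brain, epididymal fat, liver, muscle) collected 4 h after dosing. Samples were analysed by LC/MS/MS for parent compound, salicylic acid and salicyluric acid.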

SMILES: CC/C=C\C/C=C\C/C=C\C/C=C\C/C=C\CCCC(=O)NCCNC(=O)c1cccnc1
Cmax (Rattus norvegicus [1]): 2061 ng/mL
Drug metabolism (Liver [2]): 8.7 ng/g
Cmax (Rattus norvegicus [3]): 1131 ng/mL
inhibition (HepG2): Dose-dependent effect
IC50 (HepG2; HepG2, 16 h): 27 µM
Cmax (Rattus norvegicus [4]): 135 ng/mL
concentration at 2 h [5]: 13 ng/mL
Drug metabolism (Liver [6]): BLD
Drug metabolism (Plasma [7]): > 200 ng/mL
Drug metabolism (Liver [8]): 1356 ng/g
Drug metabolism (Plasma [9]): BLD

Drug uptake [10]: Not Active
AUC(0-t) at 24 h [11]: 1940 ng·h/mL
Drug metabolism (Plasma [12]): metabolite_notdetected
Drug metabolism (Muscle tissue [13]): 165.21 ng/g
Drug metabolism (Plasma [14]): metabolite_notdetected
Cmax (Rattus norvegicus [15]): 563 ng/mL
Drug metabolism [16]: 65.03 ng/g
AUClast (Rattus norvegicus [17]): 229 ng·h/mL
Drug metabolism (Liver [18]): metabolite_notdetected
Drug uptake (Muscle tissue [19]): Not Active
IC50 [20]: 25.4 µM
Drug metabolism (Plasma [21]): metabolite_detected
Drug metabolism (Plasma [22]): 764.41 ng/mL
Cmax [23]: 477 ng/mL
concentration at 4 h [24]: 116 ng/mL
SMILES: CC/C=C\C/C=C\C/C=C\C/C=C\C/C=C\C/C=C\CCC(=O)NCCNC(=O)c1ccccc1O [EDASALONEXENT]
